Values after ≈ are worked out from the molar mass of the structure shown. Active and inactive are the calls of the source.
Legend:
Enterococcus faecalis [1] = test: Ratio of MBC50 to MIC50 for Enterococcus faecalis clinical isolates; format: functional
How it was run: (§1)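 MIC by CLSI broth microdilution in TSB (E. faecalis) or BHI (E. faecium), 37 °C for 18–22 h, taken as the lowest concentration without visible growth. For MBC, 5 μL aliquots were spotted onto TSA (E. faecalis) or BHI agar (E. faecium) and incubated 37 °C for 18–22 h; MBC is the concentration giving >99% drop in count. MIC50/MBC50 cover 50% of isolates.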

Enterococcus faecium [2] = test: Bactericidal activity against Vancomycin-resistant Enterococcus faecium clinical isolates after 18 to 22 hrs by broth microdilution method; format: functional
How it was run: (§2)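 MBC follows the broth microdilution MIC. 5 μL aliquots spotted onto TSA (E. faecalis) or BHI agar (E. faecium), incubated 37 °C for 18–22 h. MBC is the concentration giving >99% reduction in bacterial count. MBC50 is the value for 50% of isolates.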

Enterococcus faecalis [3] = test: Bactericidal activity against vancomycin-resistant Enterococcus faecalis clinical isolates after 18 to 22 hrs by broth microdilution method; format: functional; how it was run: as §2
Enterococcus faecium [4] = test: Bactericidal activity against Enterococcus faecium after 18 to 22 hrs by broth microdilution method; format: functional
How it was run: (§3)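 MBC determined after the broth microdilution MIC. 5 μL aliquots plated onto TSA (E. faecalis) or BHI agar (E. faecium) and incubated at 37 °C for 18–22 h. MBC is the concentration giving >99% reduction in cell count, reported as MBC50.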

Caenorhabditis elegans = test: Toxicity in Caenorhabditis elegans AU37 assessed as worm survival at 20 ug/ml after 24 hrs by microscopic analysis; details: caenorhabditis elegans, 24 h
How it was run: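 Adult C. elegans AU37, 15–20 per well, exposed in triplicate to 10 or 20 μg/mL, with sterile water as negative control. Viability checked by microscopy. Result reported as percent viable worms after 24 h exposure.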

Escherichia coli [5] = test: Antibacterial activity against Escherichia coli 1411 after 18 to 22 hrs in absence of colistin by broth microdilution method; format: functional
How it was run: (§4)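 Broth microdilution per CLSI guidelines. Gram-negatives grown in TSB. Each strain tested alone and again with colistin at ¼ × MIC to permeabilize the outer membrane. Plates incubated at 37 °C for 18–22 h. MIC read as the lowest concentration showing no visible growth.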

Enterococcus faecalis [6] = test: Antibacterial activity against vancomycin-resistant Enterococcus faecalis ATCC 51299 after 14 serial passages measured after 18 hrs by broth microdillution method; format: functional
How it was run: (§5)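 Multi-step selection over 14 passages in two weeks. McFarland 0.5 inoculum diluted 1:300 in TSB (E. faecalis) or BHI (E. faecium) to 1 × 10^5 CFU/mL. Each passage reinoculated at ~5 × 10^5 CFU/mL from the sub-inhibitory well of the previous plate. Compounds serially diluted in triplicate, incubated ≥18 h at 37 °C, MIC read visually. Resistance defined as >4-fold MIC rise.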

Escherichia coli [7] = test: Antibacterial activity against Escherichia coli 1411 harboring delta-acrAB after 18 to 22 hrs in absence of colistin by broth microdilution method; format: functional
Enterococcus faecium [8] = test: Bacteriostatic activity against vancomycin-resistant Enterococcus faecium ATCC 700221 assessed as reduction in CFU at 4 times MIC after 24 hrs; format: functional
How it was run: (§6)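 Late-log cells diluted to ~5 × 10^6 CFU/mL and exposed in triplicate to 4 × MIC, in TSB (E. faecalis HM-201) or BHI (E. faecium ATCC 700221) at 37 °C. Sampled at 0, 2, 4, 6, 8, 10, 12 and 24 h, diluted serially in PBS and plated on TSA or BHI agar. CFU/mL counted after 18–22 h. DMSO served as negative control.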

Enterococcus faecium [9] = test: Ratio of MBC50 to MIC50 for Enterococcus faecium clinical isolates; format: functional; how it was run: as §1
Enterococcus faecalis [10] = test: Bacteriostatic activity against vancomycin-resistant Enterococcus faecalis HM-201 assessed as reduction in CFU at 4 times MIC after 24 hrs; format: functional; how it was run: as §6
Enterococcus faecium [11] = test: Antibacterial activity against vancomycin-resistant Enterococcus faecium ATCC HM-968 assessed as ratio of MIC after and before 3 serial passages measured after 18 hrs by broth microdillution method; format: functional
How it was run: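 Multi-step resistance selection: 0.5 McFarland suspension diluted 1:300 in BHI to a starting 1 × 10^5 CFU/mL. Broth microdilution MIC repeated for 14 passages over two weeks, each reseeded at ~5 × 10^5 CFU/mL from the sub-inhibitory well of the previous passage. Serial dilutions in triplicate, 37 °C for at least 18 h, MIC read visually. Resistance defined as a >4-fold MIC rise.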

Enterococcus faecium [12] = test: Antibacterial activity against vancomycin-resistant Enterococcus faecium ATCC 700221 after 18 to 22 hrs in absence of colistin by broth microdilution method; format: functional
Enterococcus faecium [13] = test: Antibacterial activity against Enterococcus faecium clinical isolates after 18 to 22 hrs by broth microdilution method; format: functional
How it was run: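 Enterococcus faecium grown in BHI. MIC by CLSI broth microdilution, 37 °C for 18–22 h. Lowest concentration with no visible growth taken as MIC, reported as MIC50 across the isolates.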

Enterococcus faecalis [14] = test: Bactericidal activity against Enterococcus faecalis clinical isolates after 18 to 22 hrs by broth microdilution method; format: functional; how it was run: as §3
HRT-18 cell line [15] = test: Cytotoxicity against human HRT18 cells assessed as reduction in cell viability up to 40 ug/ml after 2 hrs by MTS assay; format: cell-based; details: hrt-18, 2 h
How it was run: (§7)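 HRT-18 cells maintained in RPMI-1640 with 10% fetal horse serum at 37 °C, 5% CO2. Exposed to 5, 10, 20 or 40 μg/mL for 2 or 24 h, then MTS added and absorbance read at 490 nm. Viability expressed relative to untreated cells, n ≥ 3, one-way ANOVA with Dunnett's test.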

Pseudomonas aeruginosa [16] = test: Antibacterial activity against Pseudomonas aeruginosa ATCC 15442 after 18 to 22 hrs in absence of colistin by broth microdilution method; format: functional
Enterobacter cloacae [17] = test: Antibacterial activity against Enterobacter cloacae BAA-1154 after 18 to 22 hrs in absence of colistin by broth microdilution method; format: functional
Enterococcus faecalis [18] = test: Antibacterial activity against Enterococcus faecalis ATCC 31975 at 4 to 8 times MIC after 48 hrs by broth microdillution method; format: functional
How it was run: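 Single-step resistance selection. Cultures of 5 × 10^8 to 5 × 10^10 CFU/mL spread on TSA containing compound at 2×, 4× or 8× MIC and incubated aerobically at 37 °C for 48 h. Colony MICs rechecked by broth microdilution. Frequency calculated as resistant colonies per inoculum.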

Staphylococcus aureus = test: Antibacterial against Methicillin-Resistant Staphylococcus aureus after 18 to 20 hrs by broth microdilution method; format: functional
Pseudomonas aeruginosa [19] = test: Antibacterial activity against Pseudomonas aeruginosa ATCC 15442 after 18 to 22 hrs in presence of 1/4 times MIC colistin by broth microdilution method; format: functional; how it was run: as §4
Enterobacter cloacae [20] = test: Antibacterial activity against Enterobacter cloacae BAA-1154 after 18 to 22 hrs in presence of 1/4 times MIC colistin by broth microdilution method; format: functional; how it was run: as §4
Escherichia coli [21] = test: Antibacterial activity against Escherichia coli O157:H7 ATCC 35150 after 18 to 22 hrs in absence of colistin by broth microdilution method; format: functional
Enterococcus faecium [22] = test: Bactericidal activity against vancomycin-resistant Enterococcus faecium ATCC 700221 at 4 times MIC after 24 hrs by time-kill assay; format: functional; how it was run: as §6
Enterococcus faecalis [23] = test: Synergistic antimicrobial activity against Enterococcus faecalis ATCC 49532 after 20 hrs in presence of ciprofloxacin by checkerboard assay; format: functional
How it was run: (§8)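 Checkerboard in TSB with a starting inoculum of 1×10^5 CFU/mL. Compound and antibiotic diluted from 2× or 4× MIC along perpendicular axes. Incubated 20 h at 37 °C. ΣFIC calculated: ≤0.5 synergy, >0.5 to <2 additive, 2–4 indifference, >4 antagonism.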

Enterococcus faecalis [24] = test: Antibacterial activity against Enterococcus faecalis clinical isolates after 18 to 22 hrs by broth microdilution method; format: functional
How it was run: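 CLSI broth microdilution against panels of enterococcal isolates. E. faecalis grown in TSB, E. faecium in BHI, 37 °C for 18–22 h. MIC is the lowest concentration without visible growth. MIC50 is the value inhibiting 50% of isolates in each group.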

Acinetobacter baumannii [25] = test: Antibacterial activity against Acinetobacter baumanii ATCC 19606 after 18 to 22 hrs in absence of colistin by broth microdilution method; format: functional; details: ATCC 19606 = CIP 70.34 = JCM 6841; how it was run: as §4
HRT-18 cell line [26] = test: Cytotoxicity against human HRT18 cells assessed as reduction in cell viability at 20 ug/ml after 24 hrs by MTS assay; format: cell-based; details: hrt-18, 24 h; how it was run: as §7
Klebsiella pneumoniae [27] = test: Antibacterial activity against Klebsiella pneumoniae BAA-1706 after 18 to 22 hrs in absence of colistin by broth microdilution method; format: functional
Enterococcus faecalis [28] = test: Synergistic antimicrobial activity against Enterococcus faecalis ATCC 49533 after 20 hrs in presence of ciprofloxacin by checkerboard assay; format: functional; how it was run: as §8
Enterococcus faecium [29] = test: Antibacterial activity against vancomycin-resistant Enterococcus faecium ATCC HM-968 assessed as ratio of MIC after and before 11 serial passages measured after 18 hrs by broth microdillution method; format: functional; how it was run: as §5
Klebsiella pneumoniae [30] = test: Antibacterial activity against Klebsiella pneumoniae BAA-1706 after 18 to 22 hrs in presence of 1/4 times MIC colistin by broth microdilution method; format: functional; how it was run: as §4
Enterococcus faecium [31] = test: Ratio of MBC50 to MIC50 for vancomycin-resistant Enterococcus faecium ATCC 700221; format: functional
Enterococcus faecalis [32] = test: Antibacterial activity against vancomycin-resistant Enterococcus faecalis ATCC 51299 assessed as ratio of MIC after and before 11 serial passages measured after 18 hrs by broth microdillution method; format: functional; how it was run: as §5
Enterococcus faecium [33] = test: Bactericidal activity against vancomycin-resistant Enterococcus faecium ATCC 700221 at 4 times MIC after 2 hrs by time-kill assay; format: functional; how it was run: as §6
HRT-18 cell line [34] = test: Cytotoxicity against human HRT18 cells assessed as reduction in cell viability at 40 ug/ml after 24 hrs by MTS assay; format: cell-based; details: hrt-18, 24 h; how it was run: as §7
Enterococcus faecalis [35] = test: Antibacterial activity against vancomycin-resistant Enterococcus faecalis ATCC 51299 assessed as ratio of MIC after and before 6 serial passages measured after 18 hrs by broth microdillution method; format: functional; how it was run: as §5
Acinetobacter baumannii [36] = test: Antibacterial activity against Acinetobacter baumanii ATCC 19606 after 18 to 22 hrs in presence of 1/4 times MIC colistin by broth microdilution method; format: functional; details: ATCC 19606 = CIP 70.34 = JCM 6841; how it was run: as §4

CC(=O)NC[C@H]1CN(c2ccc(N3CCOCC3)c(F)c2)C(=O)O1 [LINEZOLID]
Ratio (Enterococcus faecalis [1]): >4
MBC50 (Enterococcus faecium [2]): 128 µg/mL (≈ 379 µM)
MBC50 (Enterococcus faecalis [3]): 64 µg/mL (≈ 190 µM)
MBC50 (Enterococcus faecium [4]): 16 µg/mL (≈ 47.4 µM)
Activity (Caenorhabditis elegans): Non-Toxic
MIC (Escherichia coli [5]): > 128 µg/mL
Activity (Enterococcus faecalis [6]): Active
MIC (Escherichia coli [7]): 8 µg/mL (≈ 23.7 µM)
Activity (Enterococcus faecium [8]): Active
Ratio (Enterococcus faecium [9]): >4
Activity (Enterococcus faecalis [10]): Active
Ratio (Enterococcus faecium [11]): 1
MIC (Enterococcus faecium [12]): 0.5 µg/mL (≈ 1.48 µM)
MIC50 (Enterococcus faecium [13]): 2 µg/mL (≈ 5.93 µM)
MBC50 (Enterococcus faecalis [14]): 64 µg/mL (≈ 190 µM)

C/C(=N\NC(=N)N)c1sc(-c2ccc(-c3ccccc3)cc2)nc1C
MBC50 (Enterococcus faecium [2]): 16 µg/mL (≈ 45.8 µM)
Activity (HRT-18 cell line [15]): Non-Toxic
MIC (Pseudomonas aeruginosa [16]): > 128 µg/mL
MIC (Enterobacter cloacae [17]): > 128 µg/mL
Activity (Enterococcus faecalis [18]): Active
MIC (Staphylococcus aureus): 1.3 to 5.6 µg/mL (≈ 3.72 to 16 µM)
MIC (Pseudomonas aeruginosa [19]): 1 µg/mL
MIC (Enterobacter cloacae [20]): 1 µg/mL
MIC (Escherichia coli [21]): > 128 µg/mL
MBC50 (Enterococcus faecium [4]): 16 µg/mL (≈ 45.8 µM)
Activity (Enterococcus faecium [22]): inactive
fractional inhibitory concentration index (FICI) (Enterococcus faecalis [23]): 0.63 - 1
MIC (Escherichia coli [7]): 4 µg/mL (≈ 11.4 µM)
Activity (Enterococcus faecium [8]): Active
MIC50 (Enterococcus faecalis [24]): 8 µg/mL (≈ 22.9 µM)
MIC (Acinetobacter baumannii [25]): 8 µg/mL (≈ 22.9 µM)
Activity (HRT-18 cell line [26]): Non-Toxic
MIC (Klebsiella pneumoniae [27]): > 128 µg/mL
fractional inhibitory concentration index (FICI) (Enterococcus faecalis [28]): 0.63 - 1
MIC (Enterococcus faecium [12]): 0.5 µg/mL (≈ 1.43 µM)
Ratio (Enterococcus faecium [29]): 1
MIC50 (Enterococcus faecium [13]): 8 µg/mL (≈ 22.9 µM)
MIC (Klebsiella pneumoniae [30]): 2 µg/mL
Ratio (Enterococcus faecium [31]): >4
Ratio (Enterococcus faecalis [32]): 2
Activity (Enterococcus faecium [33]): Active
MBC50 (Enterococcus faecalis [14]): 16 µg/mL (≈ 45.8 µM)
Activity (HRT-18 cell line [34]): Toxic
Ratio (Enterococcus faecalis [35]): 1
MIC (Acinetobacter baumannii [36]): 1 µg/mL

— ChEMBL document CHEMBL4028805, “Phenylthiazole Antibacterial Agents Targeting Cell Wall Synthesis Exhibit Potent Activity in Vitro and in Vivo against Vancomycin-Resistant Enterococci” (J Med Chem, 2017)
